Here are results for 5 compounds from ChEMBL document CHEMBL2040708, “Rational design, synthesis, and pharmacological properties of pyranochalcone derivatives as potent anti-inflammatory agents” (Eur J Med Chem, 2012).

Activity calls are given as the source filed them. The rule behind the calls is not given here. Where only a bound is given, the exact number is not on record here.

Assay [1] has as its system RAW264.7. Kind of assay: Cytotoxicity against mouse RAW264.7 cells after 24 hrs by MTT assay in the presence of LPS. The conditions noted are these: RAW264.7, 24 h. It is filed as cell-based.
For another assay, the system named is Mus musculus. Kind of assay: Antiinflammatory activity in ICR mouse assessed as decrease in carrageenan-induced paw edema at 10 mg/kg, ip administered 30 mins prior to carrageenan-challenge measured at 4 hrs relative to vehicle treated control. Format: functional. Particulars: route intraperitoneal. In outline:
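Male ICR mice dosed i.p. 30 min before subplantar injection of freshly prepared 1% carrageenan suspension into the right hind paw. Footpad thickness measured with a gauge caliper at 1, 2, 3, 4 and 5 h. Inhibition calculated from increase in paw thickness versus the control group; mean (SEM), n = 5.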

Assay [2] has as its target T1, Nitric oxide synthase, inducible (Mus musculus, UniProt P29477).
T1 sequence (P29477 whole entry): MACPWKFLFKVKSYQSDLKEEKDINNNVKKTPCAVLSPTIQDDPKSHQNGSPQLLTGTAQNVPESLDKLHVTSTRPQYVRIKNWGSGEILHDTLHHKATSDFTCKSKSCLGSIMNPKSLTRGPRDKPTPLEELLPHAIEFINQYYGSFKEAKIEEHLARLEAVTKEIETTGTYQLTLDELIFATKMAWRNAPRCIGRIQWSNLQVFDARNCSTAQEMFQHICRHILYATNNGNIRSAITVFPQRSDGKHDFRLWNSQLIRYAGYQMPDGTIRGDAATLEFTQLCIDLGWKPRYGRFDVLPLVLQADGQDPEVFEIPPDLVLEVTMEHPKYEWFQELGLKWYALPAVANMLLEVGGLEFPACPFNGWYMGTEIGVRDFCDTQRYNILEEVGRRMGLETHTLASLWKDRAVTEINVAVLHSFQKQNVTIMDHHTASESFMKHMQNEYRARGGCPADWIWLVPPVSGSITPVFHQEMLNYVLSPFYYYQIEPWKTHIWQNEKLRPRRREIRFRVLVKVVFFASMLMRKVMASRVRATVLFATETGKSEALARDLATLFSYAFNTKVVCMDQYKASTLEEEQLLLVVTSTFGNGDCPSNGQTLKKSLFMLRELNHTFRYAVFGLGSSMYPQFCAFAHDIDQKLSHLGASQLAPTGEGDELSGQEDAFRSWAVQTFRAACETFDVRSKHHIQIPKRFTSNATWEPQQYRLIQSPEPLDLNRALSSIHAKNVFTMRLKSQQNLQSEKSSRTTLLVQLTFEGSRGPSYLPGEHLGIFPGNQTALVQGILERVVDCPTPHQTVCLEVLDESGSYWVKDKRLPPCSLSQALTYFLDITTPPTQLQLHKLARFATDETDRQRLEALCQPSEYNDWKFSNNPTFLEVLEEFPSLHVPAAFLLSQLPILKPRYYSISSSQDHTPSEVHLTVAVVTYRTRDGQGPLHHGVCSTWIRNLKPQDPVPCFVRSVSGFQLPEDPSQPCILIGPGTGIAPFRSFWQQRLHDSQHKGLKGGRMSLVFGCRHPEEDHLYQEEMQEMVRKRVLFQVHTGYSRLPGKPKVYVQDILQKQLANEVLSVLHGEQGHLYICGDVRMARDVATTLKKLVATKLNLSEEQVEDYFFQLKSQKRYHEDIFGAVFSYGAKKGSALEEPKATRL
Kind of assay: Inhibition of iNOS in mouse RAW264.7 cells assessed as inhibition of LPS-induced nitric oxide production for 2 hrs by DAF-FMDA dye based fluorometric assay. Format: cell-based.

In assay [3] the test system is RAW264.7. Kind of assay: Cytotoxicity against mouse RAW264.7 cells after 24 hrs by MTT assay in the absence of LPS. It is filed as cell-based. The conditions noted are these: RAW264.7, 24 h. In a few lines: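 RAW264.7 cells at 5 × 10⁴/well, exposed to a range of concentrations in serum-free medium for 24 h. MTT (5 mg/mL in saline) added for a further 4 h, formazan dissolved in DMSO, absorbance read at 540 nm. Viability expressed relative to the blank control.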

For assay [4], the system named is Rattus norvegicus. Kind of assay: Antiarthritic activity in Lewis rat adjuvant-induced arthritis model assessed as decrease in complete Freund's adjuvant-induced suppression of histopathological changes at 25 mg/kg/day, po for 14 days post inflammation development signs by Hematoxylin and eosin staining. It is filed as functional, organism-based. In outline:
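CFA-induced arthritis in male Lewis rats, dosed orally each day for 14 d after a 7 d vehicle lead-in. Animals sacrificed, foot pads fixed in neutral buffered formal saline and embedded in paraffin. 5 µm sections stained with H&E and examined under the microscope.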

In assay [5] the test system is Rattus norvegicus. Kind of assay: Antiarthritic activity in Lewis rat adjuvant-induced arthritis model assessed as decrease in complete Freund's adjuvant-induced weight loss administered daily oral doses for 14 days post inflammation development signs. Format: functional, organism-based. In outline: (§1)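 Male Lewis rats, 12 weeks old, six per group, injected with CFA at the tail base. Vehicle (2% Tween 80/0.5% methylcellulose) given orally for 7 d until full joint inflammation, then randomized and dosed orally daily for 14 d at 10 or 25 mg/kg. Arthritis scored daily on hind paw erythema, swelling, joint tenderness, movement and posture. Body weight tracked; means ± S.E.M.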

In assay [6] the test system is Rattus norvegicus. Kind of assay: Antiarthritic activity in Lewis rat adjuvant-induced arthritis model assessed as decrease in complete Freund's adjuvant-induced arthritis administered daily oral doses for 14 days post inflammation development signs. It is filed as functional, organism-based. In outline: as §1

On to `CC1(C)C=Cc2c(ccc(C(=O)/C=C/c3ccc(Br)cc3)c2O)O1`, for which the IC50 is above 80 µM in the assay on RAW264.7 [1], 17.8 µM in assay [2] and above 80 µM in the assay on RAW264.7 [3]. In the assay with Mus musculus, the inhibition in vivo at 10 mg/kg amounted to 27.6%.
With `COc1ccc2c(c1)c(CC(=O)O)c(C)n2C(=O)c1ccc(Cl)cc1` [INDOMETHACIN], the IC50 in the assay with RAW264.7 [1] was above 80 µM; in assay [2], 20 µM; in the assay on RAW264.7 [3] it was above 80 µM. Besides, the inhibition in vivo at 10 mg/kg in the assay on Mus musculus was 45.8%.
Regarding `COc1cc(/C=C/C(=O)c2ccc3c(c2O)C=CC(C)(C)O3)cc(OC)c1OC`, the IC50 was above 80 µM in the assay on RAW264.7 [1], 6.2 µM in assay [2] and above 80 µM in the assay with RAW264.7 [3]. The inhibition in vivo at 10 mg/kg in the assay on Mus musculus was 34.4%.
Regarding `COc1ccc(/C=C/C(=O)c2ccc3c(c2O)C=CC(C)(C)O3)cc1OC`, the IC50 in the assay with RAW264.7 [1] was above 80 µM; in assay [2], 7.9 µM; with RAW264.7 [3] it was above 80 µM. In addition, in the assay on Mus musculus, the inhibition in vivo at 10 mg/kg worked out at 52.4%. Besides, the inhibition result with Rattus norvegicus [4] and in the assay with Rattus norvegicus [5] was “Active” in each case. In addition, the inhibition entry in the assay with Rattus norvegicus [6] is “Dose-dependent effect”.
In the case of `CC1(C)C=Cc2c(ccc(C(=O)/C=C/c3cccc(F)c3)c2O)O1`, the IC50 with RAW264.7 [1] is above 80 µM; in assay [2], 5.4 µM; in the assay with RAW264.7 [3], above 80 µM. For the same compound, the inhibition in vivo at 10 mg/kg in the assay with Mus musculus was 9%.
